The text below walks through data of ChEMBL document CHEMBL1140290, “Synthesis and evaluation of (17alpha,20Z)-21-(4-substituted-phenyl)-19-norpregna-1,3,5(10),20-tetraene-3,17beta-diols as ligands for the estrogen receptor-alpha hormone binding domain: comparison with 20E-isomers” (J Med Chem, 2005).

The target of experiment [1] is T1, Estrogen receptor (Homo sapiens) (UniProt P03372).
T1 sequence (whole entry): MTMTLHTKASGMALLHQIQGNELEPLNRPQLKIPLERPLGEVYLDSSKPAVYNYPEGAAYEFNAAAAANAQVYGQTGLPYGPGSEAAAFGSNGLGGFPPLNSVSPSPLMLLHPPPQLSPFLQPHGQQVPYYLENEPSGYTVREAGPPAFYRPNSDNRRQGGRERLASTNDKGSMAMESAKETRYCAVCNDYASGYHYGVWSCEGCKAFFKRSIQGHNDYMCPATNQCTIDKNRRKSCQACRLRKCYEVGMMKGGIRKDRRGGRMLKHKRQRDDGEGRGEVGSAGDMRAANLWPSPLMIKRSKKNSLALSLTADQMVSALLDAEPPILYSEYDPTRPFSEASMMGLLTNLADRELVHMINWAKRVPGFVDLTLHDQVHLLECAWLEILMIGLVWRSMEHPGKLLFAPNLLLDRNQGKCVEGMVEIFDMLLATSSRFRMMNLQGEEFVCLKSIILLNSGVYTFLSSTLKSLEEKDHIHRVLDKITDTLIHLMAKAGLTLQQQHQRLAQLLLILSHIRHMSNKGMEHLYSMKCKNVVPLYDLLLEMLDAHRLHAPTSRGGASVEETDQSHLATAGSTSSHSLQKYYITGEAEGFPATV
Nature of the experiment: Relative binding affinity of E isomers to human ERalpha-HBD at 4C compared to [3H]-estradiol.

In experiment [2] the target is T1, Estrogen receptor (Homo sapiens). Briefly: Relative binding affinity of Z isomers to human ERalpha-HBD at 25 degree C compared to [3H]estradiol. Summed up:
(§1)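 ERα-HBD (33 kDa) expressed in BL21 cells, induced with 0.6 mM IPTG for 3 h at room temperature. Lysed by sonication in Tris/NaCl/EDTA/DTT/1 M urea buffer, pH 7.4, clarified at 30000g, and diluted to 50 nM ER. […] Bound and free separated with dextran-coated charcoal. RBA = 100×[E]/[C], from 50% inhibition on a best-fit curve.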

The target is the same in experiment [3]. Nature of the experiment: Relative binding affinity of E isomers to human ERalpha-HBD at 25 degree C compared to [3H]estradiol.
Experiment [4] has the same target. Briefly: Relative binding affinity of Z isomers to human ERalpha-HBD at 4C compared to [3H]estradiol. The method, boiled down: as §1
Experiment [5] has as its target T2, Estrogen receptor (Rattus norvegicus) (UniProt P06211+Q62986). Nature of the experiment: Effective dose of Z-isomer in rat uterotrophic growth assay compared to 10 nmol estradiol. Format: functional.
Experiment [6] has as its target T2, Estrogen receptor (Rattus norvegicus). Briefly: Effective dose of E-isomer in rat uterotrophic growth assay compared to 10 nmol estradiol. Format: functional.

Each structure is given as a SMILES string.

With `C[C@]12CC[C@@H]3c4ccc(O)cc4CC[C@H]3[C@@H]1CC[C@@]2(O)/C=C\c1ccc(O)cc1`, the RBA in experiment [1] was found to be 21%; in experiment [2], 25%; in experiment [3], 25%; in experiment [4] it was 12%.

Turning to `CC(=O)c1ccc(/C=C\[C@]2(O)CC[C@H]3[C@@H]4CCc5cc(O)ccc5[C@H]4CC[C@@]32C)cc1`, the RBA is 53% in experiment [1], 29% in experiment [2], 60% in experiment [3] and 22% in experiment [4].

`C[C@]12CC[C@@H]3c4ccc(O)cc4CC[C@H]3[C@@H]1CC[C@@]2(O)/C=C\c1ccc(N)cc1`: the RBA stood at 26% in experiment [2] and 22% in experiment [4].

As to `Cc1ccc(/C=C\[C@]2(O)CC[C@H]3[C@@H]4CCc5cc(O)ccc5[C@H]4CC[C@@]32C)cc1`, the RBA in experiment [1] was determined as 10%; in experiment [2] it was 9%; in experiment [3] it was 18%; in experiment [4], 10%. The ED50 in experiment [5] stood at 4.2 nmol; in experiment [6], 5.5 nmol.

Consider `C[C@]12CC[C@@H]3c4ccc(O)cc4CC[C@H]3[C@@H]1CC[C@@]2(O)/C=C\c1ccc(C(F)(F)F)cc1`, for which the RBA in experiment [1] turned out to be 5%; in experiment [2], 9%; in experiment [3] it was 8%; in experiment [4] it was 5%. The ED50 came to 1.1 nmol in experiment [5] and 10.6 nmol in experiment [6].

Take `C[C@]12CC[C@@H]3c4ccc(O)cc4CC[C@H]3[C@@H]1CC[C@@]2(O)/C=C\c1ccc(C#N)cc1`: the RBA in experiment [1] was 9%; in experiment [2] it was 12%; in experiment [3], 27%; in experiment [4] it was 20%.

As for `C[C@]12CC[C@@H]3c4ccc(O)cc4CC[C@H]3[C@@H]1CC[C@@]2(O)/C=C\c1ccccc1`, the RBA in experiment [1] was 16%; in experiment [2], 66%; in experiment [3] it was 9%; in experiment [4] it was 57%.

Consider `C[C@]12CC[C@@H]3c4ccc(O)cc4CC[C@H]3[C@@H]1CC[C@@]2(O)/C=C\c1ccc(F)cc1`, for which the RBA was 24% in experiment [1], 44% in experiment [2], 22% in experiment [3] and 43% in experiment [4]. Also, the ED50 in experiment [5] came out at 2.3 nmol; in experiment [6] it was 72 nmol.

For `COc1ccc(/C=C\[C@]2(O)CC[C@H]3[C@@H]4CCc5cc(O)ccc5[C@H]4CC[C@@]32C)cc1`, the RBA in experiment [1] came out at 36%; in experiment [2] it was 39%; in experiment [3], 32%; in experiment [4], 20%.
